≈ marks a conversion by molar mass, not a printed value.
Key:
Assay type in all cases: functional
[1] = Geometric mean of antibacterial activity (Gram -ve bacteria) of the compound
Summary of the method: (§1)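 Geometric means calculated from agar-dilution MICs (µg/mL), taken separately across the five Gram-positive and the eight Gram-negative panel strains.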

Pseudomonas aeruginosa = test: Antibacterial activity tested against P. ae (Pseudomonas aeruginosa) ATCC 9027
Summary of the method: (§2)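 MICs (µg/mL) determined by conventional agar dilution against a panel of eight Gram-negative and five Gram-positive reference strains.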

[2] = tested on: Staphylococcus epidermidis; test: Antibacterial activity tested against Staphylococcus epidermidis CPHL A2; summary of the method: as §2
Enterobacter cloacae = test: Antibacterial activity tested against Enterobacter cloacae OMNFI 174
Providencia stuartii = test: Antibacterial activity tested against Providencia stuartii CNUR 5; summary of the method: as §2
[3] = tested on: Staphylococcus epidermidis; test: Antibacterial activity tested against Staphylococcus epidermidis HCF Berset C; summary of the method: as §2
Staphylococcus aureus [4] = test: Antibacterial activity against Staphylococcus aureus MPR 5; summary of the method: as §2
Bacteria = test: Geometric mean of antibacterial activity (Gram +ve bacteria) of the compound; summary of the method: as §1
Proteus vulgaris = test: Antibacterial activity tested against Proteus vulgaris CNUR 5; summary of the method: as §2
Escherichia coli [5] = test: Antibacterial activity tested against Escherichia coli ATCC 8739; summary of the method: as §2
Staphylococcus aureus [6] = test: Antibacterial activity against Staphylococcus aureus ATCC 6538; summary of the method: as §2
Escherichia coli [7] = test: Antibacterial activity tested against Escherichia coli ISF 432; summary of the method: as §2
Klebsiella pneumoniae = test: Antibacterial activity tested against Klebsiella pneumoniae (Klebsiella pneumoniae) ATCC 10031; summary of the method: as §2
Enterococcus faecalis = test: Antibacterial activity tested against Streptococcus faecalis LEP Br; summary of the method: as §2
Shigella = test: Antibacterial activity tested against Shigella enteritidis; summary of the method: as §2

Compound	Geometric mean [1]	MIC (Pseudomonas aeruginosa)	MIC [2]	MIC (Enterobacter cloacae)	MIC (Providencia stuartii)	MIC [3]	MIC (Staphylococcus aureus [4])	Geometric mean (Bacteria)	MIC (Proteus vulgaris)	MIC (Escherichia coli [5])	MIC (Staphylococcus aureus [6])	MIC (Escherichia coli [7])	MIC (Klebsiella pneumoniae)	MIC (Enterococcus faecalis)	MIC (Shigella)
Cc1c(N2CCN(C)CC2)c(F)cc2c(=O)c(C(=O)O)cn(C3CC3)c12	0.145	2 µg/mL (≈ 5.56 µM)	0.25 µg/mL (≈ 0.696 µM)	0.03 µg/mL (≈ 0.0835 µM)	2 µg/mL (≈ 5.56 µM)	0.25 µg/mL (≈ 0.696 µM)	0.03 µg/mL (≈ 0.0835 µM)	0.162	2 µg/mL (≈ 5.56 µM)	0.03 µg/mL (≈ 0.0835 µM)	0.06 µg/mL (≈ 0.167 µM)	0.03 µg/mL (≈ 0.0835 µM)	0.03 µg/mL (≈ 0.0835 µM)	1 µg/mL (≈ 2.78 µM)	0.03 µg/mL (≈ 0.0835 µM)
Cc1c(N2CCCCCC2)c(N)cc2c(=O)c(C(=O)O)cn(C3CC3)c12	0.763	4 µg/mL (≈ 11.3 µM)	0.25 µg/mL (≈ 0.703 µM)	1 µg/mL (≈ 2.81 µM)	0.5 µg/mL (≈ 1.41 µM)	0.2 µg/mL (≈ 0.563 µM)	0.125 µg/mL (≈ 0.352 µM)	0.275	32 µg/mL (≈ 90 µM)	2 µg/mL (≈ 5.63 µM)	0.125 µg/mL (≈ 0.352 µM)	0.03 µg/mL (≈ 0.0844 µM)	0.03 µg/mL (≈ 0.0844 µM)	2 µg/mL (≈ 5.63 µM)	1 µg/mL (≈ 2.81 µM)
Cc1c(N2CCNCC2)c(N)cc2c(=O)c(C(=O)O)cn(C3CC3)c12	0.158	1 µg/mL (≈ 2.92 µM)	4 µg/mL (≈ 11.7 µM)	0.06 µg/mL (≈ 0.175 µM)	2 µg/mL (≈ 5.84 µM)	8 µg/mL (≈ 23.4 µM)	4 µg/mL (≈ 11.7 µM)	5.28	4 µg/mL (≈ 11.7 µM)	0.03 µg/mL (≈ 0.0876 µM)	2 µg/mL (≈ 5.84 µM)	0.03 µg/mL (≈ 0.0876 µM)	0.03 µg/mL (≈ 0.0876 µM)	16 µg/mL (≈ 46.7 µM)	0.03 µg/mL (≈ 0.0876 µM)
CN1CCN(c2c(N)cc3c(=O)c(C(=O)O)cn(C4CC4)c3c2F)CC1	0.699	2 µg/mL (≈ 5.55 µM)	4 µg/mL (≈ 11.1 µM)	0.25 µg/mL (≈ 0.694 µM)	4 µg/mL (≈ 11.1 µM)	8 µg/mL (≈ 22.2 µM)	4 µg/mL (≈ 11.1 µM)	8	32 µg/mL (≈ 88.8 µM)	1 µg/mL (≈ 2.77 µM)	4 µg/mL (≈ 11.1 µM)	0.06 µg/mL (≈ 0.166 µM)	0.06 µg/mL (≈ 0.166 µM)	64 µg/mL (≈ 178 µM)	0.25 µg/mL (≈ 0.694 µM)
CN1CCN(c2cc3c(cc2N)c(=O)c(C(=O)O)cn3-c2ccc(F)cc2)CC1	1.834	8 µg/mL (≈ 20.2 µM)	8 µg/mL (≈ 20.2 µM)	4 µg/mL (≈ 10.1 µM)	4 µg/mL (≈ 10.1 µM)	8 µg/mL (≈ 20.2 µM)	4 µg/mL (≈ 10.1 µM)	10.556	128 µg/mL (≈ 323 µM)	0.125 µg/mL (≈ 0.315 µM)	8 µg/mL (≈ 20.2 µM)	0.125 µg/mL (≈ 0.315 µM)	0.125 µg/mL (≈ 0.315 µM)	64 µg/mL (≈ 161 µM)	4 µg/mL (≈ 10.1 µM)
CN1CCN(c2nc3c(cc2N)c(=O)c(C(=O)O)cn3C2CC2)CC1	0.416	2 µg/mL (≈ 5.82 µM)	4 µg/mL (≈ 11.6 µM)	0.125 µg/mL (≈ 0.364 µM)	2 µg/mL (≈ 5.82 µM)	4 µg/mL (≈ 11.6 µM)	4 µg/mL (≈ 11.6 µM)	6.063	64 µg/mL (≈ 186 µM)	0.125 µg/mL (≈ 0.364 µM)	4 µg/mL (≈ 11.6 µM)	0.06 µg/mL (≈ 0.175 µM)	0.03 µg/mL (≈ 0.0874 µM)	32 µg/mL (≈ 93.2 µM)	0.125 µg/mL (≈ 0.364 µM)
Cc1c(N2CCCCC2)c(F)cc2c(=O)c(C(=O)O)cn(C3CC3)c12	0.591	1 µg/mL (≈ 2.9 µM)	0.03 µg/mL (≈ 0.0871 µM)	16 µg/mL (≈ 46.5 µM)	2 µg/mL (≈ 5.81 µM)	0.03 µg/mL (≈ 0.0871 µM)	0.03 µg/mL (≈ 0.0871 µM)	0.046	2 µg/mL (≈ 5.81 µM)	0.125 µg/mL (≈ 0.363 µM)	0.03 µg/mL (≈ 0.0871 µM)	0.03 µg/mL (≈ 0.0871 µM)	0.125 µg/mL (≈ 0.363 µM)	0.25 µg/mL (≈ 0.726 µM)	0.5 µg/mL (≈ 1.45 µM)
Cc1c(N2CCCC2)c(N)cc2c(=O)c(C(=O)O)cn(C3CC3)c12	22.627	> 128 µg/mL	16 µg/mL (≈ 48.9 µM)	64 µg/mL (≈ 195 µM)	64 µg/mL (≈ 195 µM)	16 µg/mL (≈ 48.9 µM)	4 µg/mL (≈ 12.2 µM)	12.12	> 128 µg/mL	32 µg/mL (≈ 97.7 µM)	4 µg/mL (≈ 12.2 µM)	1 µg/mL (≈ 3.05 µM)	0.5 µg/mL (≈ 1.53 µM)	64 µg/mL (≈ 195 µM)	64 µg/mL (≈ 195 µM)
Cc1c(N2CCC(C)CC2)c(N(C)C)cc2c(=O)c(C(=O)O)cn(C3CC3)c12	64	64 µg/mL (≈ 167 µM)	32 µg/mL (≈ 83.4 µM)	64 µg/mL (≈ 167 µM)	64 µg/mL (≈ 167 µM)	8 µg/mL (≈ 20.9 µM)	16 µg/mL (≈ 41.7 µM)	24.251	64 µg/mL (≈ 167 µM)	64 µg/mL (≈ 167 µM)	64 µg/mL (≈ 167 µM)	64 µg/mL (≈ 167 µM)	64 µg/mL (≈ 167 µM)	32 µg/mL (≈ 83.4 µM)	64 µg/mL (≈ 167 µM)
Cc1c(N2CC=CCC2)c(N)cc2c(=O)c(C(=O)O)cn(C3CC3)c12	20.749	> 128 µg/mL	> 128 µg/mL	> 128 µg/mL	> 128 µg/mL	> 128 µg/mL	> 128 µg/mL	128	> 128 µg/mL	1 µg/mL (≈ 2.95 µM)	> 128 µg/mL	1 µg/mL (≈ 2.95 µM)	1 µg/mL (≈ 2.95 µM)	> 128 µg/mL	> 128 µg/mL
Cc1c(N2CCCC(CO)C2)c(N)cc2c(=O)c(C(=O)O)cn(C3CC3)c12 (stereo not given)	0.504	2 µg/mL (≈ 5.38 µM)	0.25 µg/mL (≈ 0.673 µM)	2 µg/mL (≈ 5.38 µM)	4 µg/mL (≈ 10.8 µM)	0.25 µg/mL (≈ 0.673 µM)	0.125 µg/mL (≈ 0.337 µM)	0.287	64 µg/mL (≈ 172 µM)	0.016 µg/mL (≈ 0.0431 µM)	0.125 µg/mL (≈ 0.337 µM)	0.016 µg/mL (≈ 0.0431 µM)	0.016 µg/mL (≈ 0.0431 µM)	2 µg/mL (≈ 5.38 µM)	1 µg/mL (≈ 2.69 µM)
Cc1c(N2CCN(C)CC2)c(N)cc2c(=O)c(C(=O)O)cn(-c3ccc(F)cc3)c12	9.513	128 µg/mL (≈ 312 µM)	128 µg/mL (≈ 312 µM)	16 µg/mL (≈ 39 µM)	16 µg/mL (≈ 39 µM)	128 µg/mL (≈ 312 µM)	128 µg/mL (≈ 312 µM)	111.43	> 128 µg/mL	1 µg/mL (≈ 2.44 µM)	64 µg/mL (≈ 156 µM)	1 µg/mL (≈ 2.44 µM)	1 µg/mL (≈ 2.44 µM)	128 µg/mL (≈ 312 µM)	16 µg/mL (≈ 39 µM)
CC1CN(c2cc3c(cc2N)c(=O)c(C(=O)O)cn3C2CC2)CC(C)(C)N1 (stereo not given)	0.451	2 µg/mL (≈ 5.4 µM)	2 µg/mL (≈ 5.4 µM)	0.5 µg/mL (≈ 1.35 µM)	4 µg/mL (≈ 10.8 µM)	4 µg/mL (≈ 10.8 µM)	8 µg/mL (≈ 21.6 µM)	6.964	64 µg/mL (≈ 173 µM)	0.03 µg/mL (≈ 0.081 µM)	8 µg/mL (≈ 21.6 µM)	0.03 µg/mL (≈ 0.081 µM)	0.03 µg/mL (≈ 0.081 µM)	32 µg/mL (≈ 86.4 µM)	0.25 µg/mL (≈ 0.675 µM)
Cc1c(N2CCC(C)CC2)c([N+](=O)[O-])cc2c(=O)c(C(=O)O)cn(C3CC3)c12	38.054	64 µg/mL (≈ 166 µM)	4 µg/mL (≈ 10.4 µM)	64 µg/mL (≈ 166 µM)	64 µg/mL (≈ 166 µM)	4 µg/mL (≈ 10.4 µM)	2 µg/mL (≈ 5.19 µM)	8	64 µg/mL (≈ 166 µM)	32 µg/mL (≈ 83 µM)	32 µg/mL (≈ 83 µM)	2 µg/mL (≈ 5.19 µM)	64 µg/mL (≈ 166 µM)	32 µg/mL (≈ 83 µM)	64 µg/mL (≈ 166 µM)

Reference: ChEMBL document CHEMBL1129660, “Studies on 6-aminoquinolones: synthesis and antibacterial evaluation of 6-amino-8-methylquinolones” (J Med Chem, 1996)
